Hits are enriched below; roughly 3.8% of the tested compounds scored in any of these assays.
KCNK9 block: inhibitors of human KCNK9 two-pore domain potassium channel | Q9NPC2 | HEK293 KCNK9, FluxOR thallium flux fluorescence; stronger effect = lower value | B-score at 10 µM | 310,000 tested, 1.2% active | AID 488922;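 active = ratio B-score over 3 SD below the library mean, with starting fluorescence within 5 SD of its mean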;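 also: negative B-score means less thallium flux so channel inhibition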
KCNQ1 block: human KCNQ1 channel inhibition. P51787. CHO-K1 KCNQ1, FluxOR thallium flux fluorescence; stronger effect = higher value. B-score at 10 µM. 310,000 tested, 1.3% active. AID 2642;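 active = compounds whose thallium flux B-score, printed positive for inhibition, exceeds three library SD while starting fluorescence stays within three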;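 also: channel opened by potassium depolarization with thallium stimulus after 20 min compound exposure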
KCNQ1 pot: human KCNQ1 channel potentiation or activation; P51787; CHO-K1 KCNQ1, thallium flux FluxOR fluorescence; stronger effect = higher value; B-score at 10 µM; 310,000 tested, 0.35% active;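 active = fluorescence ratio B-score, a plate-corrected score, at least three library SD, with initial intensity B-score within 5 SD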
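System: CHO-K1 cells stably expressing KCNQ1 / Medium: assay buffer for compound exposure, DMSO matched across wells / Reagent: thallium- and potassium-containing depolarizing buffer / Compound: one concentration, matched DMSO / Incubation: 20 min compound pretreatment at room temperature / Measured by: kinetic FluxOR fluorescence, 10 s baseline plus 110 s post-stimulus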
KCNK3 inh: human KCNK3 channel inhibition, primary screen; 340,000 tested, 0.84% active; CHO-KCNK3 thallium flux, FluxOR fluorescence; stronger effect = lower value; B-score at 10 µM; O14649; AID 602410;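 active = B-score under library mean minus 4 SD, starting fluorescence ratio at most library mean plus 5 SD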;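 also: more negative B-score means stronger inhibition of thallium flux through KCNK3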
Target sequence (O14649 whole entry, looked up): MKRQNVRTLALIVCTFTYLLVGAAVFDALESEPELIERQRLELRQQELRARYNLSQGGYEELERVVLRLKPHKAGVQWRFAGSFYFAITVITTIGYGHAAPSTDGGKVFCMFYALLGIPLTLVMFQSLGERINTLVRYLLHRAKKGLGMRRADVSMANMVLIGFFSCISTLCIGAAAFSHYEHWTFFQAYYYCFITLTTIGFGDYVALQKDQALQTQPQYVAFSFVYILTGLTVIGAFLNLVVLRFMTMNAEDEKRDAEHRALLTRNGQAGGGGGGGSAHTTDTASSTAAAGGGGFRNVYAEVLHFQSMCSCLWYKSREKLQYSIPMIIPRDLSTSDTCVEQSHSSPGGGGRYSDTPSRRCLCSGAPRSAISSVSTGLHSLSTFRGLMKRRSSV
hERG rescue: shields human hERG channel from block by proarrhythmic agents; 310,000 tested, 0.51% active; CHO-hERG, FluxOR thallium flux, dofetilide IC70 present; activation (rescue from dofetilide block), less the hit threshold, % at 10 µM;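 active = activation above the mean of controls blocked by dofetilide plus 5 SD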;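 also: thallium influx through hERG after potassium depolarization seen as dye fluorescence rise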
Kir21 inh: inhibitors of mouse Kir2.1 inward-rectifier potassium channel; P35561; HEK293-Kir2.1, FluxOR thallium flux fluorescence; stronger effect = lower value; 310,000 tested, 0.85% active; B-score at 10 µM; AID 1672;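 active = fluorescence ratio B-score at or below minus 3 SD of library scores, with starting-brightness B-score within 2 SD, cut at about -4.2 in these data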;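 also: channel flux triggered by added potassium and thallium sulfate stimulus; B-score of peak minus minimum fluorescence over baseline after thallium stimulus; more negative B-score means stronger Kir2.1 block with less thallium influx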
Hits are given with their value; i = inactive; nt = not tested or not shown.

SMILES | KCNK9 block | KCNQ1 block | KCNQ1 pot | KCNK3 inh | hERG rescue | Kir21 inh
OCC1(CCCc2ccccc2)CCN(Cc2ccc(F)cc2)CC1 | i | i | i | i | i | -6.2
CC12CCC3c4ccc(O)cc4CCC3C1CCC2=O (configuration not stated) | nt | nt | nt | i | nt | nt
CN(C)c1cccc(F)c1C(=O)NC(=O)Nc1ccc(Cl)cc1 | nt | nt | nt | i | nt | nt
COC(=O)c1nn(C23CC4CC(CC(C4)C2)C3)c2c1C(=O)N(c1ccc(Br)cc1)C2=O | i | 6 | i | i | i | i
Cc1noc(C)c1NC(=O)Nc1cccc2c1O[C@H](CN(C)C(=O)Nc1ccc3c(c1)OCO3)[C@@H](C)CN([C@H](C)CO)C2=O | nt | nt | nt | i | nt | nt
O=C(CSCc1ccc(Br)cc1)Nc1ccc(S(=O)(=O)N2CCOCC2)cc1 | i | i | i | i | i | i
CCOC(=O)c1ccc(N2CCOCC2)c(NC(=O)c2nccnc2C(=O)O)c1 | i | i | i | i | i | i
Cc1ccc(Oc2ccc(NC(=O)Cn3ccsc3=N)cc2)cc1 | i | i | 22 | i | i | -4.5
O=c1cc2c(nn1Cc1c(Cl)cccc1Cl)-c1ccccc1CC2 | i | i | 9 | i | i | i
CCc1cc(-c2n[nH]c(=S)n2C(C)c2ccccc2)cs1 (configuration not stated) | i | i | i | i | i | -7.8
CC(NC(=O)c1ccc(F)cc1)C1CC2CCC1C2 (configuration not stated) | i | i | i | i | i | i
O=C(NC(Nc1nc2ccc([N+](=O)[O-])cc2s1)(C(F)(F)F)C(F)(F)F)c1ccccc1Cl | i | 10 | i | i | i | -5
CCCCc1cc(=O)oc2c(C)c(OCC(=O)N3CCC(C(=O)O)(c4ccccc4)CC3)ccc12 | i | i | i | i | i | i
CC(Sc1nnc(C2CC2)n1C1CC1)C(=O)N(C)C1(C#N)CCCCC1 (configuration not stated) | nt | nt | nt | i | nt | nt
COc1cccc(C(c2nnnn2Cc2ccco2)N2CCN(c3cccc(C)c3C)CC2)c1OC (configuration not stated) | -6.8 | 6 | i | i | i | i
Cc1ccc(-c2nnc(Sc3nc4ccccc4o3)c3ccccc23)cc1 | i | i | i | i | i | i
COc1cccc(NC(=O)C(=O)NCCC2CCCCN2S(=O)(=O)c2cccs2)c1 (configuration not stated) | i | i | i | i | i | i
COC(=O)c1sc(S(=O)(=O)NCc2ccccc2)c(C(=O)OC)c1C | i | i | i | i | i | -5.2
COc1ccc(N2C3=C(CC4=C2CCCC4=O)C(=O)CCC3)cc1 | -6.63 | i | i | i | i | i
CN(CCOc1ccccc1)CC(=O)Nc1ccc([N+](=O)[O-])cc1Cl | i | i | i | i | i | i
CN(C)CCSc1nc(-c2ccccc2)nc2c1CCC2 | i | i | i | i | i | i
CCOC(=O)c1c(NC(=O)CSc2nnc(-c3c[nH]c4ccccc34)n2CCOC)sc2c1CCCCC2 | i | i | i | i | i | i
C=CCOc1ccc(/C=C/C(=O)OCC(=O)NCc2ccco2)cc1 | i | i | i | i | i | i
COc1ccc2nc(-c3ccccc3)nc(SCC(=O)NCC3CCCO3)c2c1 (configuration not stated) | i | i | i | i | i | i
COc1ccc(NS(=O)(=O)c2cc(NC(=O)COc3ccc(OC)cc3)ccc2N2CCOCC2)cc1 | nt | nt | nt | i | nt | nt
SMILES | KCNK9 block | KCNQ1 block | KCNQ1 pot | KCNK3 inh | hERG rescue | Kir21 inh
COc1ccc(NC(=O)CSc2nnc3ccc(-c4cccnc4)nn23)c(OC)c1 | i | i | i | i | i | i
CCN(CC)c1nc(OCCNC(=O)Nc2ccccc2)nc(N(CC)CC)n1 | -7.9 | 10 | i | i | i | -5.3
CCN(Cc1ccccc1)S(=O)(=O)c1ccc(C(=O)N(CCCN(C)C)c2nc3c(C)c(C)ccc3s2)cc1 | i | 8 | i | i | i | -4.5
FC(F)(F)Oc1ccc(NC(=S)Nc2ccc(OC(F)(F)F)cc2)cc1 | i | 10 | i | i | i | i
O=C(O)c1cccc(NC(=O)C23CC4CC(C2)CC(n2cnc(Cl)n2)(C4)C3)c1 | i | i | i | i | i | i
COc1ccccc1OCc1nnc(SCC(=O)Nc2ccc(N3CCOCC3)cc2)n1C | i | i | i | i | i | i
COc1ccccc1C(C)NS(=O)(=O)c1cccs1 (configuration not stated) | i | i | i | nt | i | -4.5
CCOc1ccc(CCNC(=O)c2ccc(CS(=O)Cc3ccccc3Cl)o2)cc1 (configuration not stated) | i | i | i | i | i | -4.3
CCOc1ccc2ccccc2c1/C=N/NC(=O)CNC(=O)c1ccccc1O | i | i | i | i | i | i
CN(C)CCCN(C(=O)c1ccc2c(c1)OCCO2)c1nc2ccc(Cl)cc2s1 | i | i | i | i | i | -9.9
COc1cccc(NC(=O)NC(=O)c2c(C)cc(Cl)nc2Cl)c1 | i | i | i | i | i | i
CCCCN(C)C(=O)Cn1nc(Cc2ccncc2)c2ccccc2c1=O | i | i | i | i | i | i
